HKDC1 inhibitor: inhibitors of human hexokinase HKDC1; Q2TB90; recombinant HKDC1, G6PDH/diaphorase resazurin coupled fluorescence; inhibition, % at 20 µM; actives 0.16% (n = 340,000); AID 493160;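 active = inhibition above about 35% when tested at 20 µM, limit read from the data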;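 also: plate controls were DMSO wells with enzyme for no effect and DMSO wells lacking enzyme for full effect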
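Test system: HK5 enzyme. Quantity: 5 µg/mL HK5 final. Reagent: glucose and ATP substrates. Schedule: 90 min reaction incubation at room temperature, dark. Technique: resazurin-to-resorufin fluorescence via G6PDH and diaphorase coupling, 525/613 nm. Control set: DMSO wells with and without enzyme mix.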
DNMT1 block: inhibitors of human DNMT1 | AID 588458 | inhibition (reported as % activation of signal), % at 10 µM | actives 0.83% (n = 360,000) | P26358 | DNMT1 molecular beacon, Hinp1I cleavage, fluorescence; in the data active = inhibition above about 50%
STEP inh: blocks human striatal-enriched tyrosine phosphatase. recombinant STEP, OMFP fluorogenic substrate, fluorescence. inhibition, % at 20 µM. actives 0.25% (n = 360,000);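 active = inhibition at 20 µM, scaled per plate between control wells, above about 37%, limit read from the data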;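 also: 0% = DMSO with enzyme and substrate and 100% = substrate only without enzyme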
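Material: STEP (striatal-enriched tyrosine phosphatase) enzyme, cell-free; Compound dosing: 20 µM single dose in 1% DMSO; Technique: fluorescence read at 480 nm ex / 540 nm em; Times: reaction 20 min, ambient temperature; Medium: 50 mM Bis-Tris pH 6.0 with 2.5 mM DTT and 0.005% Tween 20; Also added: OMFP at 25 µM.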
LMPTP block: LMPTP (human) inhibition; recombinant LMPTP-A, OMFP fluorogenic substrate, fluorescence intensity; actives 0.22% (n = 360,000); inhibition, % at 20 µM; P24666;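 active = compounds that cut the enzyme signal by at least half of the control window in the single-dose screen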;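 also: plate controls were DMSO wells with enzyme plus substrate for no effect and substrate without enzyme for full effect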
Target sequence (P24666 whole entry, looked up): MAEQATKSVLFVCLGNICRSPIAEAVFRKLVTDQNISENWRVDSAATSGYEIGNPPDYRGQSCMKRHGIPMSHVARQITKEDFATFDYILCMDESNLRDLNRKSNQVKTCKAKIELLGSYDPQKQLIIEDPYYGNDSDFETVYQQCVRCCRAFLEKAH
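Test system: LMPTP-A phosphatase enzyme; input: 0.625 nM LMPTP-A final; reagent: OMFP substrate, 400 µM final; compound dosing: 20 µM single dose, 3% DMSO; incubation: 50 min dark incubation at room temperature; measured by: endpoint fluorescence intensity from OMFP dephosphorylation; measure: % inhibition relative to no-enzyme and uninhibited control wells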
Scp1 inh: blocks human Scp-1 phosphatase activity; Q9GZU7; Recombinant Scp1, phosphopeptide, malachite green phosphate absorbance; inhibition, % at 20 µM; actives 0.88% (n = 340,000); AID 493091;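 active = inhibition above about 50% at 20 µM, limit read from the data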;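 also: plate controls were DMSO wells with enzyme for no effect and wells lacking enzyme for full effect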
Target sequence (Q9GZU7 76-261 limits assumed): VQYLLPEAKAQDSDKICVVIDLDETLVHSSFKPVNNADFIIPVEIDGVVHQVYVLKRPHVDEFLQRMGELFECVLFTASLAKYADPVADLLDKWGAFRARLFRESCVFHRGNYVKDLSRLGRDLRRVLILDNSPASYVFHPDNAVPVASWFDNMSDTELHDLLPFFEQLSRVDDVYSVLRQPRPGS
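Assay system: SCP-1 catalytic fragment, aa 76-261 | Buffer or medium: Tris acetate buffer pH 5.5 with MgCl2 and Tween-20 | Compound: One concentration, 20 µM, with 1.0% DMSO | Also added: Phospho 17-mer peptide substrate | Signal: Absorbance at 630 nm | Incubation: 45 min enzyme reaction at room temperature | Measure: % inhibition of SCP-1 phosphate liberation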
SUMO1-SIM PPI: SUMO1-SIM interaction modulation. P63165. inhibition, % at 20 µM. actives 0.33% (n = 360,000). AID 602429. SUMO1 binding to a labelled peptide, TR-FRET, 1 h; in the data active = inhibition above about 37%
Target sequence (P63165 whole entry, looked up): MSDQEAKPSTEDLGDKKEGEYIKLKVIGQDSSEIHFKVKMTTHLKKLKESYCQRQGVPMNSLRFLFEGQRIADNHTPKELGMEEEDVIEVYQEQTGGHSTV
HKDC1 act conf2: confirmation of human HKDC1 activators | shares compounds with HKDC1 inhibitor | recombinant HKDC1, G6PDH/diaphorase resazurin fluorescence; hits give low values | inhibition, % at 20 µM | actives 14% (n = 740);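 active = inhibition at or below a set negative limit, negative inhibition meaning the enzyme was activated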
The depositor's hits bear a star; / = not tested or not shown. This is a sample that favours compounds with a hit; in the whole collection about 1.8% have one here.

SMILES	HKDC1 inhibitor	DNMT1 block	STEP inh	LMPTP block	Scp1 inh	SUMO1-SIM PPI	HKDC1 act conf2
CCCCNC(=O)c1nc(C2CCN(S(=O)(=O)c3ccc(OC(F)(F)F)cc3)CC2)oc1-c1ccccc1	/	/	/	1	/	1	/
C[C@H](CO)N1C[C@H](C)[C@H](CN(C)C(=O)Nc2ccc(C(F)(F)F)cc2)OCc2cnnn2CCCC1=O	/	3	-1	0	/	2	/
CC(C)C[C@H]1CN(CCCC[C@@H]2CNC(=O)C(=O)N2Cc2ccccc2)C(=O)C(=O)N1CCc1ccccc1	/	/	/	-2	/	0	/
COc1cc2c(cc1OC)C(C1C(=O)CC(C)(C)CC1=O)N(C(=O)CCl)CC2 (centres undefined)	-9	4	0	-1	-8	0	/
CCOC(=O)c1c(C)[nH]c(C(=O)OCC(=O)NCc2ccc(OC)c(OC)c2)c1C	-5	-1	-2	11	3	4	/
O=C1CCC(C(=O)N2CCCC(Nc3ccc(F)cc3)C2)=NN1 (centres undefined)	3	2	-2	0	-5	3	/
CC1=NOC(=O)/C1=C\c1ccc(-c2ccc(Br)cc2)o1	42*	61*	4	5	1	15	12
COC(=O)c1ccc(N)c(N=CC2=C(O)CC(C)(C)CC2=O)c1	17	-8	0	-1	-30	-14	/
Cc1cc(C)n2cc(CSc3nnc(-c4ccccc4)c(-c4ccccc4)n3)nc2n1	38*	-2	2	3	2	-18	38
COc1ncccc1C(=O)N1CCCC(C(=O)Nc2cccc(-c3ccc(F)cc3)c2)C1 (centres undefined)	/	-4	0	0	/	16	/
CC(C)(C)C(=O)Nc1cc(NC(=O)C(C)(C)C)cc(C(=O)Nc2c[nH]c(=O)[nH]c2=O)c1	-6	-2	-3	-5	-4	1	/
Oc1ccc2ccccc2c1C=Nc1ccccc1Br	38*	-7	0	-1	4	-13	10
COC(=O)c1ccc(NC(=O)CSC2=Nc3ccccc3C3CC=NN23)cc1 (centres undefined)	-6	-11	2	-1	-11	-3	/
CN(C)C(=O)/C(C#N)=C\c1cc(Br)c(Sc2ccc(Cl)cc2)o1	35*	-3	0	2	0	-11	14
Cc1ccc(S(=O)(=O)N2CCN(C(=O)CN3C(=O)NC4(CCCCC4)C3=O)CC2)c(C)c1	38*	3	-1	-2	-5	5	-18
CC(=O)Nc1ccc2cc3ccc(NC(C)=O)cc3nc2c1	43*	-1	2	4	-10	-6	20
COc1ccccc1N1CCN(C(=O)c2ccc3c(c2)CCN3S(C)(=O)=O)CC1	5	-3	0	-1	-4	0	/
O=[N+]([O-])c1ccc(NN=CC2CCCCCC2)c([N+](=O)[O-])c1	/	/	/	1	/	-11	/
CCOC(=O)N1CCN(C(=O)c2ccc3c(=O)n(CCc4ccccc4)c(=S)[nH]c3c2)CC1	4	-6	-1	0	-5	0	/
O=C1C(Cl)=C(NC(=O)c2ccccc2)C(=O)C(Cl)=C1NC(=O)c1ccccc1	43*	-4	0	0	7	-3	41
Oc1ccc2ccccc2c1/C=N/c1nccs1	37*	-6	1	-2	-11	-6	29
COCCC(=O)N1CCC(Oc2ccc(C(=O)N3CCCC(CCCO)C3)cc2)CC1 (centres undefined)	6	0	0	0	23	1	/
COc1ccc(NC(=O)CSc2ccc(-c3ccco3)nn2)cc1OC	43*	-6	1	0	14	-8	44
O=C(COC(=O)Cc1ccsc1)Nc1ccc(S(=O)(=O)N2CCOCC2)cc1	-6	4	-1	-1	-4	2	/
O=C1C(SCCO)=C(SCCO)C(=O)c2ccccc21	72*	81*	24	22	-6	35	84
Cc1ccccc1/C=C/C(=O)c1ccc([N+](=O)[O-])o1	46*	/	/	/	-10	/	36
CCC(=O)OC1(C)C(=O)C2=COC(c3ccc(OC)cc3)=CC2=C(Br)C1=O (centres undefined)	45*	-4	-1	4	-7	50*	30
Clc1ccc(/C=N/N2CCCCC2)cc1	-1	1	3	-1	-11	-3	/
